Shown are actives, neighbours in structure and some others; about 0.27% of the full set was active somewhere.
XiGFP reactiv = activators of X-chromosome reactivation in mouse fibroblasts; XiGFP mouse fibroblasts, % GFP-positive cells imaging, 3 d; cells co-treated with 5-aza-dC sensitizer; scaled so ellipticine positive control = 100%; activation, % at 7.58 µM; 0.055% of 360,000 active;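 active = mean normalized replicate activation at least 10% and every replicate at or above 10%; inconclusive = only one of the two criteria met; inactive = mean below 10% and not all replicates reach 10%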;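 note: 0% = median of on-plate neutral control wells and 100% = ellipticine 6 µM median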
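Assay system: SV40-immortalized XiGFP fibroblast cells, line 68-5-11; buffer or medium: DMEM plus 5-aza-dC sensitizer; compound: one concentration, pinned; timing: compounds 3 days, fix/stain 15 min at room temperature; benchmarks: positive control ellipticine, 6 µM final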
PvdQ inh = blocks Pseudomonas aeruginosa PvdQ acylase activity; purified PvdQ acylase, fluorescence plate reader; inhibition, % at 10 µM; 0.063% of 340,000 active; in the data active = inhibition above about 30%, passing the limit was not always enough; inconclusive = no clear call, values can overlap the other calls;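 note: 0% = vehicle neutral wells and 100% = reference inhibitor wells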
CaV13 FRET inh = Disruptors of the CACNA1D IQ motif to Ca2+-dependent inactivation inhibitor domain association, primary screening, Förster resonance energy transfer in intact living …; 0.098% of 340,000 active; HEK cells, CFP/YFP FRET ICDI-IQ, plate reader, 10 min; percent FRET-ratio fall versus neutral wells; inhibition, % at 12.3 µM;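 active = mean replicate inhibition of at least 30% and at least 1% of replicates passing that level; inconclusive = only one of the two criteria is met; inactive = neither criterion is met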;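 note: 0% = median of the neutral control wells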
ERAP1 HTS inh = inhibitors of human ERAP1 aminopeptidase | Q9NZ08 | recombinant ERAP1, Leu-AMC fluorescence, 60 min | inhibition, % at 10.7 µM | 0.15% of 340,000 active | AID 652197;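 active = mean replicate inhibition of at least 30%, or all replicates individually reaching that 30% level; inactive = mean below 30% and not every replicate reaching it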;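 note: 0% = neutral control wells and 100% = L-leucinethiol positive control wells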
Target sequence (Q9NZ08 whole entry, looked up): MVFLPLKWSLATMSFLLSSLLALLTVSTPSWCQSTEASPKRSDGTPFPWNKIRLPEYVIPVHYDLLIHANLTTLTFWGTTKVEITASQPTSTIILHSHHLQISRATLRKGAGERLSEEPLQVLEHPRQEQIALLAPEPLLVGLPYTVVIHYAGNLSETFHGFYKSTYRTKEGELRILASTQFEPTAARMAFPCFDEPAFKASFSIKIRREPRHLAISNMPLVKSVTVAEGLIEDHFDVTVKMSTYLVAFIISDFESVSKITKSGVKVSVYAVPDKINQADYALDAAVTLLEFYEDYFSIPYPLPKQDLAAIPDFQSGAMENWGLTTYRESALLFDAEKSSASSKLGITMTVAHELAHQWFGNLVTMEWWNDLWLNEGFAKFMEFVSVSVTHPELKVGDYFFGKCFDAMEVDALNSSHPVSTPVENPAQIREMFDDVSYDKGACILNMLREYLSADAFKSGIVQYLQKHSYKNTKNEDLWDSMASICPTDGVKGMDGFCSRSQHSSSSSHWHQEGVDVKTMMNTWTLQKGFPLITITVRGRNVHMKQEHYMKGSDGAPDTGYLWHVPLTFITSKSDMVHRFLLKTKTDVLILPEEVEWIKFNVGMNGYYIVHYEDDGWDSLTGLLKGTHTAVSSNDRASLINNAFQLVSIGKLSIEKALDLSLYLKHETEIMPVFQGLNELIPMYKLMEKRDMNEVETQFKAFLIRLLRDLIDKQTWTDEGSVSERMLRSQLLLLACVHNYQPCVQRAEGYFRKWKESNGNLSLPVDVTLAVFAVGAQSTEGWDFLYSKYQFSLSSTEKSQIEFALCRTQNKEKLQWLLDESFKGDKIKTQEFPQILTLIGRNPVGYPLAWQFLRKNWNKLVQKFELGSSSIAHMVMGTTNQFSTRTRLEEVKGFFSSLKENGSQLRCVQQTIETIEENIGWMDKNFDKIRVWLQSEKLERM
* marks the source's active call; other numbers are inactive results; ? = inconclusive; · = no result given; + = active, no number; ! = not confirmed by another sample.

SMILES	XiGFP reactiv	PvdQ inh	CaV13 FRET inh	ERAP1 HTS inh
COCCNC(=O)c1cc2c(=O)n3cccc(C)c3nc2n(Cc2ccncc2)c1=N	·	-45	43*	·
Cc1ccc(S(=O)(=O)CCC(=O)Nc2cccc(S(=O)(=O)N3CCCCCC3)c2)cc1	0	-3	-16	0
O=C(Cn1cncn1)c1ccc(Cl)cc1	0	-19	-4	-2
O=c1[nH]c(=S)[nH]c2sccc12	0	7	-3	50*
Cc1cc(C)nc(SCC(=O)Nc2ccc(S(=O)(=O)Nc3onc(C)c3C)cc2)n1	0	8	80*	·
C[C@@H]1CCCCO[C@@H](CN(C)C(=O)c2ccccc2)[C@@H](C)CN([C@@H](C)CO)C(=O)c2cc(NC(=O)Nc3ccc(F)cc3)ccc2O1	0	·	·	-5
O=C(c1ccc(F)cc1)c1cc2ccc(O)cc2oc1=O	0	15	1	0
CN(C)S(=O)(=O)c1ccc2c(c1)C(=O)c1cc(S(=O)(=O)N(C)C)ccc1CC2	0	-3	-2	-3
CC(=Nc1ccccc1)C1=C(O)CSC1=O	·	-3	-5	·
COCCn1c(=NC(=O)CSC(C)=O)sc2cc(OC)ccc21	0	-13	-3	0
CCOc1ccccc1Nc1ncnc2ccc(Br)cc12	0	-10	-17	0
COCCN(C(=O)c1ccc2c(c1)C(=O)N(c1ccccc1Cl)C2=O)c1c(N)n(CC(C)C)c(=O)[nH]c1=O	142*	-17	-7	2
CCn1nc(NC(C)=O)c2cc3cccc(C)c3nc21	0	-17	-19	75*
COc1ccccc1C(=O)c1cc2ccc(O)cc2oc1=O	0	-11	144*	5
O=C1c2cccc3cccc(c23)C(=O)N1Cc1cccnc1	0	-5	-4	·
CCN1CCN(c2cc(C)c3cc(NC(=O)c4cccs4)ccc3n2)CC1	12*	9	-6	1
CO[C@@H]1CN(C)C(=O)c2cc(NC(C)=O)ccc2OC[C@H](C)N(C(=O)C2CCCCC2)C[C@H]1C	0	·	·	·
O=C(C[C@@H]1CC[C@H](NC(=O)C2CCC2)[C@@H](CO)O1)NCc1ccccc1Cl	0	·	·	1
Cc1ccc(C(=O)N/C(=C/c2ccc(-c3ccc([N+](=O)[O-])cc3)o2)C(=O)NCCCN(C)C)cc1	62*	-12	-116	12
N#CC(C#N)=C1C=CC=CN1/C(=C\c1ccccc1)C(=O)c1cccs1	0	0	63*	-1
Clc1ccc2scc(CN3CCCCC3)c2c1	0	33*	-4	·
Cc1ccc2c(c1)C1C3CCC(C3)C1S(=O)N2 (stereo not given)	0	57*	-7	2
N#C/C(=C/c1ccc(-c2ccccc2)o1)c1nc(-c2cccs2)cs1	77*	0	·	5
O=C(c1ccccc1)N1CC(=O)N2[C@@H](CO)[C@H](c3ccc(/C=C/c4ccccc4)cc3)[C@@H]2C1	0	·	·	·
Cn1c(=O)c(NCCO)c2c3c(cccc31)C(=O)c1ccccc1-2	·	-6	·	7
SMILES	XiGFP reactiv	PvdQ inh	CaV13 FRET inh	ERAP1 HTS inh
OC(c1cccc(Cl)c1)c1nccc2ccccc12 (stereo not given)	0	35*	-11	-3
CC(=O)OCCNc1cc(Sc2nc3ccccc3[nH]2)c2nonc2c1[N+](=O)[O-]	17*	12	-6	·
Cc1ccc(-c2nc(CN(C)Cc3cccc4cnccc34)c(C)o2)s1	0	51*	-9	-3
CC(=O)Nc1sc(N/N=C/c2ccc(O)cc2)nc1-c1ccc(C)cc1	0	15	-6	-2
CCCC(=O)N1CCC2(CC1)CN(C(=O)Nc1ccc(F)cc1)[C@H](CO)c1c2c2ccc(OC)cc2n1C	0	·	·	·
CN(C)C(=O)CSc1nc2ccc(C(=O)c3ccccc3)cc2[nH]1	0	-12	62*	1
NC(=O)c1cc2ccccc2oc1=NCc1ccccc1	·	-8	·	·
O=c1c(OC2OC(CO)C(O)C(O)C2O)c(-c2ccc(O)c(O)c2)oc2cc(O)cc(O)c12 (stereo not given)	0	3	-6	56*
C[C@@H]1CCCCO[C@@H](CN(C)Cc2ccc3c(c2)OCO3)[C@@H](C)CN([C@H](C)CO)C(=O)c2cc(NC(=O)CCC(F)(F)F)ccc2O1	0	·	·	0
N#Cc1c(NC(=O)c2cccc(S(=O)(=O)Nc3ccc(C(=O)O)cc3)c2)sc2c1CCCC2	0	-6	-5	43*
COc1ccc(NC(=O)N(C)C[C@H]2Oc3ccc(NC(=O)Nc4ccc(F)cc4)cc3C(=O)N([C@@H](C)CO)C[C@H]2C)cc1	-1	·	·	-1
C[C@H]1CN([C@@H](C)CO)C(=O)CCCn2nncc2CO[C@H]1CN(C)Cc1cccc2c1OCCCO2	0	·	·	-2
COc1ccccc1-c1ccc2c(c1)[C@H]1[C@H](CCN1S(=O)(=O)c1cccc(F)c1)[C@@H](CO)N2	0	·	·	·
COc1ccc(-c2cc(=O)oc3cc(OC(C)C(=O)NC(Cc4c[nH]c5ccc(O)cc45)C(=O)O)ccc23)cc1 (stereo not given)	·	10	·	31*
C(=N\Nc1nc2ccccc2[nH]1)/c1ccccn1	0	-6	6	-1
O=C(Oc1ccc(F)c(F)c1)c1ccc2c(=O)n3c(nc2c1)CCC3	0	-18	-14	4
Cc1cc(N2CCN(C)CC2)nc2ccc(NC(=S)NCCCN3CCc4ccccc4C3)cc12	3	-8	-18	·
CCOC(=O)C1CCCN(CCCc2ccccc2)C1 (stereo not given)	0	-15	38*!	2
C[C@@H](NC(=O)C[C@@H]1C[C@@H]2c3cc(NC(=O)NC4CCCC4)ccc3O[C@@H]2[C@H](CO)O1)c1ccccc1	0	·	·	·
COc1ccc(C2C3=C(CCCC3=O)N(CC(=O)O)C3=C2C(=O)CCC3)cc1Cl	0	-13	+	31*
CCC(=O)N1[C@@H]2c3cccc(=O)n3C[C@@H]2[C@@H](CO)[C@@H]1C(=O)NCc1ccc(F)cc1	0	·	·	2
Oc1[nH]c2ccccc2c1N=Nc1nc(Nc2ccccc2)nc(N2CCOCC2)n1	0	-3	-3	70*
CC1CC(OCC(O)CN2CCOCC2)CC(C)(C)C1 (stereo not given)	0	15	-16	-1
CCOC1=NN(c2ncc(C(F)(F)F)cc2Cl)C(=O)C1	0	-12	34*	1
c1ccc2cc(-c3csnn3)ccc2c1	·	35*	-5	·
SMILES	XiGFP reactiv	PvdQ inh	CaV13 FRET inh	ERAP1 HTS inh
Cc1ccc(S(=O)(=O)CCC(=O)OCC(=O)Nc2cccc(S(=O)(=O)N3CCCCC3)c2)cc1	1	·	58*	4
O=C(Nc1nnc(C2CC2)s1)c1cc(S(=O)(=O)N2CCCCC2)ccc1N1CCOCC1	·	-5	-15	·
Cc1cccn2c(=O)c(/C=C(\C#N)C(=O)NC3CCS(=O)(=O)C3)c(N3CCC(C(N)=O)CC3)nc12 (stereo not given)	0	-5	+	-296
CC[n+]1c(C)sc2cc(OC)ccc21	0	-12	-5	30*
CCCCN(C=O)c1c(CC)nc2ccc(C(=O)NCCc3c[nH]c4ccccc34)cn12	0	·	-9	2
CCCOc1ccc(C(=O)CCC(=O)OCC(=O)Nc2ccc(OCC)cc2)cc1	0	·	-2	1
Cc1cc(Br)ccc1NC(=O)CN(C)C(=O)Cn1c(=O)cnc2ccccc21	0	-1	-10	38*

Screening results deposited in PubChem by Broad Institute.
